Source: ChEMBL document CHEMBL1165995, “Anti-ischemia steroidal saponins from the seeds of Allium fistulosum” (2010)

Key:
Format in all cases: functional
Conditions in all cases: Homo sapiens, read-out: Activity
HUVEC [1] = experiment: Antiischemic activity against hypoxia/reoxygenation-induced cell injury in HUVEC assessed as cell viability at 100 uM by MTT assay
Outline: (§1)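 HUVEC given hypoxia/reoxygenation (H/R) injury and treated with saponin at one of six dose groups (0.5, 1, 5, 10, 50, 100 µM). Viability was read by MTT assay, with untreated control cells and H/R-only cells as references. Values are mean ± SEM of three independent experiments, and significance was tested against the H/R group.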

HUVEC [2] = experiment: Antiischemic activity against hypoxia/reoxygenation-induced cell injury in HUVEC assessed as cell viability at 0.5 uM by MTT assay; outline: as §1
HUVEC [3] = experiment: Antiischemic activity against hypoxia/reoxygenation-induced cell injury in HUVEC assessed as cell viability at 10 uM by MTT assay; outline: as §1
HUVEC [4] = experiment: Antiischemic activity against hypoxia/reoxygenation-induced cell injury in HUVEC assessed as cell viability at 50 uM by MTT assay; outline: as §1
HUVEC [5] = experiment: Antiischemic activity against hypoxia/reoxygenation-induced cell injury in HUVEC assessed as cell viability at 5 uM by MTT assay; outline: as §1
HUVEC [6] = experiment: Antiischemic activity against hypoxia/reoxygenation-induced cell injury in HUVEC assessed as cell viability at 1 uM by MTT assay; outline: as §1

Row | Structure (SMILES) | viability at 100 µM (HUVEC [1]) [%] | viability at 0.5 µM (HUVEC [2]) [%] | viability at 10 µM (HUVEC [3]) [%] | viability at 50 µM (HUVEC [4]) [%] | viability at 5 µM (HUVEC [5]) [%] | viability at 1 µM (HUVEC [6]) [%]
1 | CC1=C(CC[C@H](C)CO[C@@H]2O[C@H](CO)[C@@H](O)[C@H](O)[C@H]2O)O[C@H]2C[C@H]3[C@@H]4CC=C5C[C@@H](O[C@@H]6O[C@H](CO)[C@@H](O)[C@H](O)[C@H]6O[C@@H]6O[C@H](CO)[C@@H](O)[C@H](O)[C@H]6O[C@@H]6O[C@H](CO)[C@@H](O)[C@H](O)[C@H]6O)[C@H](O)C[C@]5(C)[C@H]4CC[C@]3(C)[C@@H]12 [FISTULOSAPONIN E] | 68 | 60.9 | 77.9 | 75.4 | 70.2 | 64.3
2 | C[C@@H](CC[C@@]1(O)O[C@H]2C[C@H]3[C@@H]4CC=C5C[C@@H](O[C@@H]6O[C@H](CO)[C@@H](O)[C@H](O)[C@H]6O[C@@H]6O[C@H](CO)[C@@H](O)[C@H](O)[C@H]6O[C@@H]6O[C@H](CO)[C@@H](O)[C@H](O)[C@H]6O)C(=O)C[C@]5(C)[C@H]4CC[C@]3(C)[C@H]2[C@@H]1C)CO[C@@H]1O[C@H](CO)[C@@H](O)[C@H](O)[C@H]1O [FISTULOSAPONIN D] | 75.6 | 68.9 | 79.8 | 82.4 | 78.2 | 72.6
3 | C[C@@H](CC[C@@]1(O)O[C@H]2C[C@H]3[C@@H]4CC=C5C[C@@H](O[C@@H]6O[C@H](CO)[C@@H](O)[C@H](O)[C@H]6O[C@@H]6O[C@H](CO)[C@@H](O)[C@H](O)[C@H]6O[C@@H]6O[C@H](CO)[C@@H](O)[C@H](O)[C@H]6O)[C@H](O)C[C@]5(C)[C@H]4CC[C@]3(C)[C@H]2[C@@H]1C)CO[C@@H]1O[C@H](CO)[C@@H](O)[C@H](O)[C@H]1O [FISTULOSAPONIN F] | 71.2 | 62.3 | 75.5 | 77.4 | 74.1 | 68.3
4 | C[C@@H](CC[C@@]1(O)O[C@H]2C[C@H]3[C@@H]4CC=C5C[C@@H](O[C@@H]6O[C@H](CO)[C@@H](O)[C@H](O[C@@H]7O[C@H](CO)[C@@H](O)[C@H](O)[C@H]7O)[C@H]6O[C@@H]6O[C@@H](C)[C@H](O)[C@@H](O)[C@H]6O)CC[C@]5(C)[C@H]4CC[C@]3(C)[C@H]2[C@@H]1C)CO[C@@H]1O[C@H](CO)[C@@H](O)[C@H](O)[C@H]1O [PROTOGRACILLIN] | 68 | 60.9 | 77.9 | 78.2 | 75.2 | 69.5
5 | C[C@@H](CC[C@@]1(O)O[C@H]2C[C@H]3[C@@H]4CC=C5C[C@@H](O[C@@H]6O[C@H](CO)[C@@H](O[C@@H]7O[C@@H](C)[C@H](O)[C@@H](O)[C@H]7O)[C@H](O)[C@H]6O[C@@H]6O[C@@H](C)[C@H](O)[C@@H](O)[C@H]6O)CC[C@]5(C)[C@H]4CC[C@]3(C)[C@H]2[C@@H]1C)CO[C@@H]1O[C@H](CO)[C@@H](O)[C@H](O)[C@H]1O | 68.6 | 60.7 | 72.1 | 74.3 | 69.4 | 63.5
6 | C[C@@H](CC[C@@]1(O)O[C@H]2C[C@H]3[C@@H]4CC=C5C[C@@H](O[C@@H]6O[C@H](CO)[C@@H](O[C@@H]7O[C@@H](C)[C@H](O[C@@H]8O[C@@H](C)[C@H](O)[C@@H](O)[C@H]8O)[C@@H](O)[C@H]7O)[C@H](O)[C@H]6O[C@@H]6O[C@@H](C)[C@H](O)[C@@H](O)[C@H]6O)CC[C@]5(C)[C@H]4CC[C@]3(C)[C@H]2[C@@H]1C)CO[C@@H]1O[C@H](CO)[C@@H](O)[C@H](O)[C@H]1O | 62.8 | 64 | 73.3 | 73.6 | 69.5 | 65.2
7 | C[C@@H](CC[C@@]1(O)O[C@H]2C[C@H]3[C@@H]4CC=C5C[C@@H](O[C@@H]6O[C@H](CO)[C@@H](O[C@@H]7O[C@@H](C)[C@H](O)[C@@H](O)[C@H]7O)[C@H](O)[C@H]6O[C@@H]6O[C@@H](C)[C@H](O)[C@@H](O)[C@H]6O)C(=O)C[C@]5(C)[C@H]4CC[C@]3(C)[C@H]2[C@@H]1C)CO[C@@H]1O[C@H](CO)[C@@H](O)[C@H](O)[C@H]1O [FISTULOSAPONIN B] | 74.8 | 65.7 | 79.4 | 82.1 | 77.2 | 71.8
8 | CC1=C(CC[C@H](C)CO[C@@H]2O[C@H](CO)[C@@H](O)[C@H](O)[C@H]2O)O[C@H]2C[C@H]3[C@@H]4CC=C5C[C@@H](O[C@@H]6O[C@H](CO)[C@@H](O[C@@H]7O[C@@H](C)[C@H](O)[C@@H](O)[C@H]7O)[C@H](O)[C@H]6O[C@@H]6O[C@@H](C)[C@H](O)[C@@H](O)[C@H]6O)C(=O)C[C@]5(C)[C@H]4CC[C@]3(C)[C@@H]12 [FISTULOSAPONIN A] | 78.2 | 59.5 | 82.7 | 86.3 | 80.1 | 76.3
9 | C[C@@H](CC[C@@]1(O)O[C@H]2C[C@H]3[C@@H]4CC=C5C[C@@H](O[C@@H]6O[C@H](CO)[C@@H](O)[C@H](O)[C@H]6O[C@@H]6O[C@@H](C)[C@H](O[C@@H]7O[C@@H](C)[C@H](O)[C@@H](O)[C@H]7O)[C@@H](O)[C@H]6O)C(=O)C[C@]5(C)[C@H]4CC[C@]3(C)[C@H]2[C@@H]1C)CO[C@@H]1O[C@H](CO)[C@@H](O)[C@H](O)[C@H]1O [FISTULOSAPONIN C] | 69.5 | 71.7 | 81.2 | 84.6 | 79.7 | 74.8
